{"source": "ChEMBL document CHEMBL1124265", "about": "“Effects of D-amino acid substitution on antagonist activities of angiotensin II analogues” (J Med Chem, 1988)", "key": {"Rattus norvegicus [1]": {"organism": "Rattus norvegicus", "assay": "Dose required for the two fold increase in the dose of AII to produce the same elevation in blood pressure as in the control period.", "assay_type": "functional", "outline": "(§1)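 Rat blood pressure assay in vivo, using 250-g rats. ID50 is the antagonist dose, in ng/rat per min, that requires a twofold increase in the AII dose to give the same blood pressure rise as in the control period.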"}, "Oryctolagus cuniculus [2]": {"organism": "Oryctolagus cuniculus", "assay": "In vitro AII-like activity, expressed as percent activity relative to AII (angiotensin II), measured in rabbit aorta", "assay_type": "functional"}, "[3]": {"target": "Angiotensin II receptor (Homo sapiens) (UniProt P30556+P50052)", "assay": "In vitro angiotensin II-like activity, expressed as percent relative to angiotensin II, measured in the rabbit aorta strip assay", "assay_type": "functional, tissue-based", "details": "Oryctolagus cuniculus"}, "Rattus norvegicus [4]": {"test_system": "Rattus norvegicus", "assay": "AII-like activity, expressed as percent relative to AII (angiotensin II) was measured in the in vivo rat blood pressure assay", "assay_type": "functional", "outline": "(§2)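 Rat blood pressure assay in vivo. Residual agonist activity is expressed as percent activity relative to AII.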"}, "Oryctolagus cuniculus [5]": {"organism": "Oryctolagus cuniculus", "assay": "AII-like activity, expressed as percent activity relative to AII (angiotensin II), measured in rabbit aorta strip assay"}, "Rattus norvegicus [6]": {"test_system": "Rattus norvegicus", "assay": "In vivo AII-like activity, expressed as percent activity relative to AII (angiotensin II), measured in rat blood pressure assay; g = partial agonist at 10 ng/mL", "assay_type": "functional, organism-based", "details": "filed as partial agonist", "outline": "as §2"}, "Oryctolagus cuniculus [7]": {"organism": "Oryctolagus cuniculus", "assay": "AII-like activity, expressed as percent relative to AII (angiotensin II) was measured in the in vitro rabbit aorta strip assay; g = partial agonist at 10 ng/mL", "assay_type": "functional", "details": "filed as partial agonist"}, "Rattus norvegicus [8]": {"test_system": "Rattus norvegicus", "assay": "In vivo AII-like activity, expressed as percent activity relative to AII (angiotensin II), measured in rat blood pressure assay", "assay_type": "functional", "outline": "as §2"}, "Rattus norvegicus [9]": {"test_system": "Rattus norvegicus", "assay": "Dose required for the two fold increase in the dose of AII to produce the same elevation in blood pressure as in the control period.(in vivo)", "assay_type": "functional", "outline": "as §1"}, "Oryctolagus cuniculus [10]": {"organism": "Oryctolagus cuniculus", "assay": "pA2 value was determined in the range of competitive inhibition in the in vitro rabbit aorta strip assay; g = partial agonist at 10 ng/mL", "assay_type": "functional", "details": "filed as partial agonist"}}}
{"compound": "CC[C@H](C)[C@H](NC(=O)[C@H](Cc1ccc(O)cc1)NC(=O)[C@@H](NC(=O)[C@H](CCCN=C(N)N)NC(=O)CNC)C(C)C)C(=O)N[C@@H](Cc1c[nH]cn1)C(=O)N1CCC[C@H]1C(=O)N[C@H](Cc1ccccc1)C(=O)O", "values": [{"measurement": "ID50", "setting": "Rattus norvegicus [1]", "result": 12.5, "unit": "ng min-1 rat-1"}, {"measurement": "Biological activity", "setting": "Oryctolagus cuniculus [2]", "result": 0, "unit": "%"}]}
{"compound": "CC[C@H](C)[C@H](NC(=O)[C@H](Cc1ccc(O)cc1)NC(=O)[C@@H](NC(=O)[C@H](CCCN=C(N)N)NC(=O)CNC)C(C)C)C(=O)N[C@@H](Cc1c[nH]cn1)C(=O)N1CCC[C@H]1C(=O)N[C@@H](C(=O)O)c1ccccc1", "values": [{"measurement": "ID50", "setting": "Rattus norvegicus [1]", "result": 3.5, "unit": "ng min-1 rat-1"}, {"measurement": "Biological activity", "setting": "[3]", "result": -0, "unit": "%"}]}
{"compound": "CC[C@H](C)[C@H](NC(=O)[C@H](Cc1ccc(O)cc1)NC(=O)[C@@H](NC(=O)[C@H](CCCNC(=N)N)NC(=O)CNC)C(C)C)C(=O)N[C@@H](Cc1c[nH]cn1)C(=O)N1CCC[C@H]1C(=O)N[C@@H](C(=O)O)C(C)C", "values": [{"measurement": "ID50", "setting": "Rattus norvegicus [1]", "result": 50, "unit": "ng min-1 rat-1"}, {"measurement": "Biological activity", "setting": "Rattus norvegicus [4]", "result": 10}]}
{"compound": "CC[C@H](C)[C@H](NC(=O)[C@H](Cc1ccccc1)NC(=O)[C@@H](NC(=O)[C@H](CCCN=C(N)N)NC(=O)CNC)C(C)C)C(=O)N[C@@H](Cc1c[nH]cn1)C(=O)N1CCC[C@H]1C(=O)N[C@H](Cc1ccc(O)cc1)C(=O)O", "values": [{"measurement": "ID50", "setting": "Rattus norvegicus [1]", "result": 25, "unit": "ng min-1 rat-1"}, {"measurement": "Biological activity", "setting": "[3]", "result": -0, "unit": "%"}]}
{"compound": "CC[C@H](C)[C@H](NC(=O)[C@H]1CCCN1C(=O)[C@H](Cc1c[nH]cn1)NC(=O)[C@@H](NC(=O)[C@H](Cc1ccc(O)cc1)NC(=O)[C@@H](NC(=O)[C@H](CCCNC(=N)N)NC(=O)[C@@H](N)CC(=O)O)C(C)C)[C@@H](C)CC)C(=O)O", "values": [{"measurement": "Biological activity", "setting": "Oryctolagus cuniculus [5]", "result": 0.1, "unit": "%"}]}
{"compound": "CC[C@H](C)[C@H](NC(=O)[C@H](Cc1ccc(O)cc1)NC(=O)[C@@H](NC(=O)[C@H](CCCN=C(N)N)NC(=O)CNC)C(C)C)C(=O)N[C@@H](Cc1c[nH]cn1)C(=O)N1CCC[C@H]1C(=O)N[C@H](C(=O)O)c1ccccc1", "values": [{"measurement": "Biological activity", "setting": "Rattus norvegicus [6]", "result": "Partial agonist"}, {"measurement": "Biological activity", "setting": "Oryctolagus cuniculus [7]", "result": "Partial agonist"}]}
{"compound": "CC[C@H](C)[C@H](NC(=O)[C@H](Cc1ccc(O)cc1)NC(=O)[C@@H](NC(=O)[C@@H](CCCNC(=N)N)NC(=O)CNC)C(C)C)C(=O)N[C@@H](Cc1c[nH]cn1)C(=O)N1CCC[C@@H]1C(=O)NC(Cc1c[nH]c2ccccc12)C(=O)O", "note": "(stereo in doubt)", "values": [{"measurement": "ID50", "setting": "Rattus norvegicus [1]", "result": 10, "unit": "ng min-1 rat-1"}]}
{"compound": "CC[C@H](C)[C@H](NC(=O)[C@H](Cc1ccccc1)NC(=O)[C@@H](NC(=O)[C@H](CCCN=C(N)N)NC(=O)CNC)C(C)C)C(=O)N[C@@H](Cc1c[nH]cn1)C(=O)N1CCC[C@H]1C(=O)N[C@@H](Cc1ccc(O)cc1)C(=O)O", "values": [{"measurement": "ID50", "setting": "Rattus norvegicus [1]", "result": 50, "unit": "ng min-1 rat-1"}, {"measurement": "Biological activity", "setting": "[3]", "result": -0, "unit": "%"}]}
{"compound": "CC[C@H](C)[C@H](NC(=O)[C@@H]1CCCN1C(=O)[C@H](Cc1c[nH]cn1)NC(=O)[C@H](NC(=O)[C@H](Cc1ccc(O)cc1)NC(=O)[C@H](NC(=O)[C@H](CCCN=C(N)N)NC(=O)CNC)C(C)C)C(C)C)C(=O)O", "values": [{"measurement": "Biological activity", "setting": "[3]", "result": -0, "unit": "%"}, {"measurement": "Biological activity", "setting": "Rattus norvegicus [8]", "result": 0, "unit": "%"}, {"measurement": "ID50", "setting": "Rattus norvegicus [9]", "result": ">1000", "unit": "ng min-1 rat-1"}]}
{"compound": "CC[C@H](C)[C@H](NC(=O)[C@@H]1CCCN1C(=O)[C@@H](Cc1c[nH]cn1)NC(=O)[C@@H](NC(=O)[C@H](Cc1ccc(O)cc1)NC(=O)[C@@H](NC(=O)[C@H](CCCN=C(N)N)NC(=O)CNC)C(C)C)[C@@H](C)CC)C(=O)O", "values": [{"measurement": "Biological activity", "setting": "[3]", "result": -0, "unit": "%"}, {"measurement": "Biological activity", "setting": "Rattus norvegicus [4]", "result": 0, "unit": "%"}, {"measurement": "ID50", "setting": "Rattus norvegicus [9]", "result": ">1000", "unit": "ng min-1 rat-1"}]}
{"compound": "CC[C@H](C)[C@H](NC(=O)[C@@H]1CCCN1C(=O)[C@H](Cc1c[nH]cn1)NC(=O)[C@@H](NC(=O)[C@H](Cc1ccc(O)cc1)NC(=O)[C@@H](NC(=O)[C@@H](CCCN=C(N)N)NC(=O)CNC)C(C)C)[C@@H](C)CC)C(=O)O", "values": [{"measurement": "Biological activity", "setting": "[3]", "result": -0, "unit": "%"}, {"measurement": "ID50", "setting": "Rattus norvegicus [9]", "result": 150, "unit": "ng min-1 rat-1"}]}
{"compound": "CC[C@H](C)[C@H](NC(=O)[C@H](Cc1ccc(O)cc1)NC(=O)[C@@H](NC(=O)[C@H](CCCN=C(N)N)NC(=O)CNC)C(C)C)C(=O)N[C@@H](Cc1c[nH]cn1)C(=O)N1CCC[C@H]1C(=O)N[C@@H](CCc1ccccc1)C(=O)O", "values": [{"measurement": "Biological activity", "setting": "Oryctolagus cuniculus [7]", "result": "Partial agonist"}, {"measurement": "pA2", "setting": "Oryctolagus cuniculus [10]", "result": "Partial agonist"}]}
{"compound": "CC[C@H](C)[C@H](NC(=O)[C@H](Cc1ccc(O)cc1)NC(=O)[C@@H](NC(=O)[C@H](CCCN=C(N)N)NC(=O)CNC)C(C)C)C(=O)N[C@@H](Cc1c[nH]cn1)C(=O)N1CCC[C@H]1C(=O)N[C@@H](C)C(=O)O", "values": [{"measurement": "ID50", "setting": "Rattus norvegicus [1]", "result": 15, "unit": "ng min-1 rat-1"}, {"measurement": "Biological activity", "setting": "[3]", "result": -0, "unit": "%"}]}
{"compound": "CC[C@H](C)[C@H](NC(=O)[C@@H]1CCCN1C(=O)[C@H](Cc1c[nH]cn1)NC(=O)[C@@H](NC(=O)[C@H](Cc1ccc(O)cc1)NC(=O)[C@@H](NC(=O)[C@H](CCCN=C(N)N)NC(=O)CNC)C(C)C)[C@@H](C)CC)C(=O)O", "values": [{"measurement": "Biological activity", "setting": "[3]", "result": -0, "unit": "%"}, {"measurement": "ID50", "setting": "Rattus norvegicus [9]", "result": 10, "unit": "ng min-1 rat-1"}]}
{"compound": "CC[C@H](C)[C@H](NC(=O)C(C)NC(=O)[C@H](Cc1c[nH]cn1)NC(=O)[C@H](NC(=O)[C@@H](Cc1ccc(O)cc1)NC(=O)[C@@H](NC(=O)[C@H](CCCNC(=N)N)NC(=O)[C@@H](N)CC(=O)O)C(C)C)C(C)C)C(=O)O", "note": "(stereo in doubt)", "values": [{"measurement": "ID50", "setting": "Rattus norvegicus [1]", "result": 0, "unit": "ng min-1 rat-1"}]}
{"compound": "CC[C@H](C)[C@H](NC(=O)[C@H](Cc1ccc(O)cc1)NC(=O)[C@@H](NC(=O)[C@H](CCCN=C(N)N)NC(=O)CNC)C(C)C)C(=O)N[C@@H](Cc1c[nH]cn1)C(=O)N1CCC[C@H]1C(=O)N[C@H](Cc1ccc(O)cc1)C(=O)O", "values": [{"measurement": "ID50", "setting": "Rattus norvegicus [1]", "result": 20, "unit": "ng min-1 rat-1"}, {"measurement": "Biological activity", "setting": "[3]", "result": -0, "unit": "%"}]}
{"compound": "CC[C@H](C)[C@H](NC(=O)[C@H](Cc1ccc(O)cc1)NC(=O)[C@@H](NC(=O)[C@H](CCCN=C(N)N)NC(=O)CNC)C(C)C)C(=O)N[C@H](Cc1c[nH]cn1)C(=O)N1CCC[C@H]1C(=O)N[C@H](Cc1ccccc1)C(=O)O", "values": [{"measurement": "ID50", "setting": "Rattus norvegicus [1]", "result": 0, "unit": "ng min-1 rat-1"}, {"measurement": "Biological activity", "setting": "[3]", "result": -0, "unit": "%"}, {"measurement": "Biological activity", "setting": "Rattus norvegicus [8]", "result": 0, "unit": "%"}]}
